Experimental data as given in ChEMBL document CHEMBL1122121, “Synthesis and biological activity of 5'-substituted 5-fluoropyrimidine nucleosides” (J Med Chem, 1982).

Legend:
CCRF-CEM [1] = assay: Concentration required for the 50% inhibition of growth of CCRF-CEM human leukemia cells in culture; format: functional, cell-based
Summary of the method: (§1)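 10^5 mycoplasma-free L1210 or CCRF-CEM cells grown 48 h in RPMI 1640 with 10% fetal calf serum containing compound, then counted. Value is concentration giving 50% growth inhibition. Compounds were purified by preparative TLC until no FUrd was detectable by HPLC. Highest concentration noted was 10^-4 M.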

L1210 [2] = assay: Concentration required for the 50% inhibition of growth of L1210 mouse leukemia cells in culture; format: functional, cell-based; summary of the method: as §1
L1210 [3] = assay: Antitumor activity against L1210 leukemia cells in mice at a dose of 100 mg/kg (ip) expressed as change in the body weight after 7 days; format: functional, Mus musculus
Summary of the method: (§2)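 Female DBA/2 mice (18–22 g), groups of five, implanted ip with 10^5 L1210 cells on day 0. Compound in PBS given ip (0.2 mL) once daily days 1–5. Controls got PBS. Mice weighed on days 1 and 7. Weight change expressed as percentage of initial weight.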

L1210 [4] = assay: Antitumor activity against L1210 leukemia cells in mice at a dose of 150 mg/kg (ip) expressed as change in the body weight after 7 days; format: functional, Mus musculus; summary of the method: as §2
L1210 [5] = assay: Antitumor activity against L1210 leukemia cells in mice at a dose of 250 mg/kg (ip) expressed as change in the body weight after 7 days; format: functional, Mus musculus; summary of the method: as §2
Mus musculus [6] = assay: Percent increase in life span(ILS) was measured in mice at a dose of 100 mg/kg; format: functional
Summary of the method: (§3)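 Female DBA/2 mice (18–22 g), groups of five, implanted ip on day 0 with 10^5 L1210 leukemia cells. Compound dissolved in PBS and given ip daily on days 1–5 (q.d. 1–5). Controls received PBS. Mice were weighed on days 1 and 7. Read-outs were mean mortality and percent increase in life span.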

Mus musculus [7] = assay: Percent increase in life span(ILS) was measured in mice at a dose of 150 mg/kg; format: functional; summary of the method: as §3
Mus musculus [8] = assay: Percent increase in life span(ILS) was measured in mice at a dose of 250 mg/kg; format: functional; summary of the method: as §3
Mus musculus [9] = assay: Mortality rate was measured at a dose of 100 mg/kg; format: functional; summary of the method: as §3
Mus musculus [10] = assay: Mortality rate was measured at a dose of 150 mg/kg; format: functional; summary of the method: as §3
Mus musculus [11] = assay: Mortality rate was measured at a dose of 250 mg/kg; format: functional; summary of the method: as §3
CCRF-CEM [12] = assay: Concentration required for the 50% inhibition of growth of CCRF-CEM human leukemia cells in culture; No growth inhibition was observed at a concentration of 10^-4 M; format: functional, cell-based; summary of the method: as §1
L1210 [13] = assay: Concentration required for the 50% inhibition of growth of L1210 mouse leukemia cells in culture; No growth inhibition was observed at a concentration of 10^-4 M; format: functional, cell-based; summary of the method: as §1

Structure (SMILES): [N-]=[N+]=NC[C@H]1OC(n2cc(F)c(=O)[nH]c2=O)[C@H](O)[C@@H]1O (some centres not stated)
- IC50 (CCRF-CEM [1]): 350 µM
- IC50 (L1210 [2]): 170 µM

Structure (SMILES): O=c1[nH]c(=O)n(C2O[C@H](CCl)[C@@H](O)[C@H]2O)cc1F (some centres not stated)
- Change of body weight (L1210 [3]): -0.8%
- Change of body weight (L1210 [4]): -3.5%
- Change of body weight (L1210 [5]): -4.6%
- IC50 (L1210 [2]): 3.4 µM
- ILS at 100 mg/kg (Mus musculus [6]): 47%
- ILS at 150 mg/kg (Mus musculus [7]): 51%
- ILS at 250 mg/kg (Mus musculus [8]): 64%
- Mean survival time (Mus musculus [9]): 15.6 days
- Mean day of death (Mus musculus [10]): 16 days
- Mean day of death (Mus musculus [11]): 17.4 days

Structure (SMILES): Cc1ccc(S(=O)(=O)OC[C@H]2OC(n3cc(F)c(=O)[nH]c3=O)[C@H](O)[C@@H]2O)cc1 (some centres not stated)
- IC50 (CCRF-CEM [1]): 1.8 µM
- IC50 (L1210 [2]): 0.46 µM

Structure (SMILES): O=c1[nH]c(=O)n(C2O[C@H](CO[N+](=O)[O-])[C@@H](O)[C@H]2O)cc1F (some centres not stated)
- IC50 (CCRF-CEM [12]): No inhibition
- IC50 (L1210 [13]): No inhibition

Structure (SMILES): O=c1[nH]c(=O)n(C2O[C@H](CF)[C@@H](O)[C@H]2O)cc1F (some centres not stated)
- IC50 (CCRF-CEM [1]): 140 µM
- Change of body weight (L1210 [3]): -5.6%
- Change of body weight (L1210 [4]): 0.9%
- Change of body weight (L1210 [5]): 2.3%
- IC50 (L1210 [2]): 29 µM
- ILS at 100 mg/kg (Mus musculus [6]): 32%
- ILS at 150 mg/kg (Mus musculus [7]): 30%
- ILS at 250 mg/kg (Mus musculus [8]): 58%
- Mean survival time (Mus musculus [9]): 14 days
- Mean day of death (Mus musculus [10]): 13.8 days
- Mean day of death (Mus musculus [11]): 16.8 days

Structure (SMILES): CS(=O)(=O)OC[C@H]1OC(n2cc(F)c(=O)[nH]c2=O)[C@H](O)[C@@H]1O (some centres not stated)
- IC50 (CCRF-CEM [1]): 0.66 µM
- Change of body weight (L1210 [3]): 0%
- Change of body weight (L1210 [4]): 1.3%
- Change of body weight (L1210 [5]): -1.7%
- IC50 (L1210 [2]): 0.32 µM
- ILS at 100 mg/kg (Mus musculus [6]): 26%
- ILS at 150 mg/kg (Mus musculus [7]): 40%
- ILS at 250 mg/kg (Mus musculus [8]): 58%
- Mean survival time (Mus musculus [9]): 13.4 days
- Mean day of death (Mus musculus [10]): 14.8 days
- Mean day of death (Mus musculus [11]): 16.8 days

Structure (SMILES): O=c1[nH]c(=O)n(C2O[C@H](CI)[C@@H](O)[C@H]2O)cc1F (some centres not stated)
- IC50 (CCRF-CEM [1]): 27 µM
- Change of body weight (L1210 [3]): 0%
- IC50 (L1210 [2]): 5 µM

Structure (SMILES): NC[C@H]1OC(n2cc(F)c(=O)[nH]c2=O)[C@H](O)[C@@H]1O (some centres not stated)
- IC50 (CCRF-CEM [1]): 49 µM
- Change of body weight (L1210 [3]): 1.8%
- Change of body weight (L1210 [4]): -5.5%
- Change of body weight (L1210 [5]): -0.9%
- IC50 (L1210 [2]): 8.7 µM
- ILS at 100 mg/kg (Mus musculus [6]): 17%
- ILS at 150 mg/kg (Mus musculus [7]): 19%
- ILS at 250 mg/kg (Mus musculus [8]): 28%
- Mean survival time (Mus musculus [9]): 12.4 days
- Mean day of death (Mus musculus [10]): 12.8 days
- Mean day of death (Mus musculus [11]): 13.6 days

Structure (SMILES): O=c1[nH]c(=O)n(C2O[C@H](CBr)[C@@H](O)[C@H]2O)cc1F (some centres not stated)
- IC50 (CCRF-CEM [1]): 3.1 µM
- Change of body weight (L1210 [3]): 1.7%
- Change of body weight (L1210 [5]): -1.8%
- IC50 (L1210 [2]): 0.8 µM
- ILS at 100 mg/kg (Mus musculus [6]): 34%
- ILS at 150 mg/kg (Mus musculus [7]): 41%
- ILS at 250 mg/kg (Mus musculus [8]): 34%
- Mean survival time (Mus musculus [9]): 14.2 days
- Mean day of death (Mus musculus [10]): 15 days
- Mean day of death (Mus musculus [11]): 14.2 days

Structure (SMILES): O=c1[nH]c(=O)n([C@@H]2O[C@H](CO)[C@@H](O)[C@H]2O)cc1F [5-FLUOROURIDINE]
- IC50 (CCRF-CEM [1]): 0.05 µM
- IC50 (L1210 [2]): 0.005 µM

Structure (SMILES): C[C@H]1O[C@@H](n2cc(F)c(=O)[nH]c2=O)[C@H](O)[C@@H]1O [DOXIFLURIDINE]
- IC50 (CCRF-CEM [1]): 22 µM
- Change of body weight (L1210 [3]): 5.7%
- Change of body weight (L1210 [4]): 4.8%
- Change of body weight (L1210 [5]): 0%
- IC50 (L1210 [2]): 3.6 µM
- ILS at 100 mg/kg (Mus musculus [6]): 8%
- ILS at 150 mg/kg (Mus musculus [7]): 13%
- ILS at 250 mg/kg (Mus musculus [8]): 20%
- Mean survival time (Mus musculus [9]): 11.4 days
- Mean day of death (Mus musculus [10]): 12 days
- Mean day of death (Mus musculus [11]): 12.8 days

Structure (SMILES): O=c1[nH]cc(F)c(=O)[nH]1 [FLUOROURACIL]
- IC50 (CCRF-CEM [1]): 5 µM
- IC50 (L1210 [2]): 0.5 µM
